Test results published in ChEMBL document CHEMBL1149763, “Synthesis, in vitro antiproliferative activities, and Chk1 inhibitory properties of pyrrolo[3,4-a]carbazole-1,3-diones, pyrrolo[3,4-c]carbazole-1,3-diones, and 2-aminopyridazino[3,4-a]pyrrolo[3,4-c]carbazole-1,3,4,7-tetraone” (Eur J Med Chem, 2008).
Values belong to the compound of their own block, whether it stands above or below them. Activity calls are given as the source filed them. The calls are words filed in the database; no cut-off is given here.

Key:
[1] = target: T1, Serine/threonine-protein kinase Chk1 (Homo sapiens) (UniProt O14757); test: Inhibition of human Chk1 at 10 uM
T1 sequence (whole entry): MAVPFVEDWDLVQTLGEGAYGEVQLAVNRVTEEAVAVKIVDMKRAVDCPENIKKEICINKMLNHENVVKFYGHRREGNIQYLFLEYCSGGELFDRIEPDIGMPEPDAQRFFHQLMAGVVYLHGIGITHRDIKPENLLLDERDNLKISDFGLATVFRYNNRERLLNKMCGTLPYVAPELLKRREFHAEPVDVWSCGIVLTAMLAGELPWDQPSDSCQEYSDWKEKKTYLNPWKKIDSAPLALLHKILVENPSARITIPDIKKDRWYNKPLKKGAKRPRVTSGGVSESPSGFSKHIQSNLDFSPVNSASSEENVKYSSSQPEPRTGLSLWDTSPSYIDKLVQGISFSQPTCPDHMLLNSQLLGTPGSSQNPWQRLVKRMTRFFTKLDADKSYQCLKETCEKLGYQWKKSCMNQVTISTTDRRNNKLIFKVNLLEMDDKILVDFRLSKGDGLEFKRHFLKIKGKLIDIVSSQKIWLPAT
In short: (§1)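 Chk1, commercial or GST-Chk1 purified from baculovirus-infected Sf9 cell extracts. Percent inhibition measured at a single compound concentration; IC50 also determined.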

[2] = system: L1210; test: Antiproliferative activity against mouse L1210 cells by microculture tetrazolium assay; format: functional, cell-based
In short: (§2)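 Cells grown in RPMI 1640 with 10% fetal calf serum, 2 mM L-glutamine, penicillin/streptomycin and 10 mM HEPES (pH 7.4). Continuous exposure to graded compound concentrations for four doubling times. MTT (5 mg/mL) added, 4 h at 37 °C, formazan dissolved in DMSO, optical density read. IC50 is the concentration halving optical density relative to untreated controls.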

[3] = Antiproliferative activity against human […] cells microculture tetrazolium assay; format: functional, cell-based; in short: as §2
[4] = system: HT-29; test: Antiproliferative activity against human HT29 cells microculture tetrazolium assay; format: functional, cell-based; in short: as §2
[5] = target: T2, Serine/threonine-protein kinase Chk1 (Homo sapiens, UniProt O14757); test: Inhibition of human Chk1; in short: as §1
T2 sequence (O14757 whole entry): T1 sequence (whole entry)

[6] = target: Proto-oncogene tyrosine-protein kinase Src (Homo sapiens) (UniProt P12931); test: Inhibition of Src kinase at 10 uM
In short: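 Radiometric Src kinase assay. 20 min at 30 °C, stopped with 0.85% orthophosphoric acid, captured on phosphocellulose filter, washed with orthophosphoric acid, dried with acetone.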

Chain of Proto-oncogene tyrosine-protein kinase Src (Homo sapiens) (P12931 2-536 limits assumed): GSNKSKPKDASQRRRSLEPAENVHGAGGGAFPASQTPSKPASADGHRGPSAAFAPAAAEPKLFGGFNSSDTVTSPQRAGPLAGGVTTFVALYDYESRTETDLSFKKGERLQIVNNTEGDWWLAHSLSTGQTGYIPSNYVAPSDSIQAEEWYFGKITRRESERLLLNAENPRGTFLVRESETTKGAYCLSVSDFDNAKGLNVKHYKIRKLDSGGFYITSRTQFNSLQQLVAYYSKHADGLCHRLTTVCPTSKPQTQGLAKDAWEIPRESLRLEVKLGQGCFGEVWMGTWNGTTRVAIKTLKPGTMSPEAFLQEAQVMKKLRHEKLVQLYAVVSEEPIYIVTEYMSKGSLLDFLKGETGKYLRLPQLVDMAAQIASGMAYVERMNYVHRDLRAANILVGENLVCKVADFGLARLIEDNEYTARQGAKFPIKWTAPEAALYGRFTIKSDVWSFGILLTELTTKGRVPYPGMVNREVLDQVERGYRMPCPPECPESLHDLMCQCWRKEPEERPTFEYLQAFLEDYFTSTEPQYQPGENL

Compound: O=C1NC(=O)c2c1c1[nH]cnc1c1[nH]c3ccccc3c21 [GRANULATIMIDE]
- IC50 [3]: 6.1 µM

Compound: O=C1NC(=O)c2c1c1c3ccccc3[nH]c1n1cncc21 [ISOGRANULATIMIDE]
- IC50 [3]: 13 µM

Compound: O=C1NC(=O)c2c1c1c(c3c2[nH]c2ccccc23)C(=O)NC1
- inhibition [1]: 85.4%
- IC50 [2]: 45.8 µM
- IC50 [3]: 10.2 µM
- IC50 [4]: 8.2 µM
- IC50 [5]: 0.05 µM

Compound: CCOC(=O)c1c2c(c3[nH]c4ccccc4c3c1O)C(=O)NC2=O
- Activity [1]: inactive
- IC50 [2]: 57.5 µM
- IC50 [3]: 33.6 µM
- IC50 [4]: 84.9 µM

Compound: O=C1NC(=O)c2c1c1c(c3c2[nH]c2ccccc23)CNC1=O
- inhibition [1]: 71.7%
- IC50 [2]: 47 µM
- IC50 [3]: 58.9 µM
- IC50 [4]: > 100 µM
- IC50 [5]: 0.37 µM

Compound: O=C1NC(=O)c2c1cc(O)c1c2[nH]c2ccccc21
- inhibition [1]: 11%
- IC50 [2]: 54.4 µM
- IC50 [3]: 34.4 µM
- IC50 [4]: 46.7 µM

The next lines start with results.

- inhibition [1]: 45.3%
- IC50 [2]: 4.9 µM
- IC50 [4]: 6.4 µM
Compound: CCOC(=O)c1cc2c(c3[nH]c4ccccc4c13)C(=O)NC2=O
- IC50 [3]: 3.8 µM

- Activity [1]: inactive
- IC50 [2]: 10.6 µM
- IC50 [4]: 31.7 µM
Compound: CCOC(=O)c1c2c(c3[nH]c4ccccc4c3c1O)C(=O)N(CO)C2=O
- IC50 [3]: 11.5 µM

- inhibition [1]: 10.6%
- IC50 [2]: 5.7 µM
- IC50 [4]: 6.2 µM
Compound: O=C1NC(=O)C2C1c1[nH]c3ccccc3c1C1C(=O)OC(=O)C12 (stereo unspecified)

- inhibition [1]: 71.7%
- IC50 [2]: 5.8 µM
- IC50 [4]: 4 µM
- IC50 [5]: > 5 µM
Compound: CCOC(=O)c1cc2c(c3c1[nH]c1ccccc13)C(=O)NC2=O
- IC50 [3]: 2.3 µM

- Activity [1]: inactive
- IC50 [2]: 11.9 µM
- IC50 [4]: 33 µM
Compound: O=c1[nH]c(=O)c2c1c1[nH]c3ccccc3c1c1c(=O)oc(=O)c21
- IC50 [3]: 10.7 µM

- inhibition [1]: 72.4%
- inhibition [6]: 11.5%
- IC50 [2]: 5.5 µM
- IC50 [4]: 3.9 µM
- IC50 [5]: 0.21 µM
Compound: CCOC(=O)c1cc2c(c3c1[nH]c1ccccc13)C(=O)N(CO)C2=O
- IC50 [3]: 2.9 µM
